According to ChEMBL document CHEMBL3112563, “The benzimidazole based drugs show good activity against T. gondii but poor activity against its proposed enoyl reductase enzyme target” (Bioorg Med Chem Lett, 2014):
In brackets after ≈: the same amount, converted by molar mass. Activity calls are given as the source filed them. The rule behind the calls is not given here.

Tests used:
PC-3 = assay: Cytotoxicity against human PC3 cells at 10 uM after 96 hrs by luciferase reporter gene assay; type: cell-based; conditions: pc-3, 96 h
In short: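 Confluent luciferase-expressing PC3-Luc cells in phenol red-free DMEM (10% FCS, 1% L-glutamine, 1% penicillin-streptomycin) given compound at 10 nM–10 µM. D-luciferin potassium salt added at 150 µg/ml at 48 and 96 h, then bioluminescence imaged for 1 min. Cytotoxicity taken as loss of signal. Controls: 1% Triton X (positive) and vehicle.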

Toxoplasma gondii [1] = assay: Antiparasitic activity against tachyzoite stage of Toxoplasma gondii RH infected in HFF assessed as inhibition of parasite growth after 72 hrs by yellow fluorescence reporter gene assay; type: functional
In short: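 HFF infected with 3200 RH-YFP tachyzoites (type 1, stably transfected with yellow fluorescence gene) and treated with compound at the indicated concentrations. Relative YFP fluorescence read after 72 h at excitation/emission 510/540 nm. Controls: pyrimethamine/sulfadiazine (positive), 0.1% DMSO (negative).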

[2] = biological target: T1, Enoyl-acyl carrier reductase (Toxoplasma gondii, UniProt Q6UCJ9); assay: Inhibition of Toxoplasma gondii enoyl-ACP reductase-NADH complex
T1 sequence (Q6UCJ9 whole entry): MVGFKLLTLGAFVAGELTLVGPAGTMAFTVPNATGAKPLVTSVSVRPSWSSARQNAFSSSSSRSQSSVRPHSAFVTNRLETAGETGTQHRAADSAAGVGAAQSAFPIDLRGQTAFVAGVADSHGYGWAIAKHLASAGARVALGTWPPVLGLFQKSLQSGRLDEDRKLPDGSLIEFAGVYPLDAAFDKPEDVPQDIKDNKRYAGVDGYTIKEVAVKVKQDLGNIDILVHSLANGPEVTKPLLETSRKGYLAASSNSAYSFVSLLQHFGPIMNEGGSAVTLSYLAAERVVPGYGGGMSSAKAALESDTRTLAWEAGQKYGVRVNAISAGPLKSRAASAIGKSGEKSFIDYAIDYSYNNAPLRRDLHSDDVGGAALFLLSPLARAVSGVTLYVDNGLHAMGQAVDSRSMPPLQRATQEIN

HFF = assay: Cytotoxicity against HFF assessed as cell viability at 10 uM after 72 hrs by WST-1 assay; type: cell-based; conditions: human
In short: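 Host HFF incubated with compound at 10 µM for 72 h. Viability read by WST-1 staining. DMSO at several concentrations in the culture medium gave a standard toxicity curve.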

Toxoplasma gondii [3] = assay: Antiparasitic activity against tachyzoite stage of Toxoplasma gondii PRU infected in HFF assessed as inhibition of parasite growth at 10 uM after 72 hrs by yellow fluorescence reporter gene assay; type: functional

Which results are given for `Cc1cc2ncn(Cc3ccc(Cl)c(Cl)c3)c2cc1C`?
Activity (PC-3): Non-toxic; MIC50 (Toxoplasma gondii [1]): 2.5 µM (≈ 0.763 µg/mL); IC50 [2]: > 1000 nM; Activity (HFF): Non-toxic; inhibition (Toxoplasma gondii [3]): Active

Which Activity (PC-3) does the source give for `Cc1ccc(Cn2cnc3cc(C)c(C)cc32)cc1` here?
The Activity was “Non-toxic”.

And the MIC50 (Toxoplasma gondii [1])?
Its MIC50 is > 10 µM.

And the IC50 [2]?
Its IC50 is > 1000 nM.

What about the Activity (HFF) of the same molecule?
The Activity was “Non-toxic”.

What about the inhibition (Toxoplasma gondii [3]) of the same molecule?
The inhibition was “Active”.

What does the source list for `Cc1cc2ncn(Cc3ccc(Cl)cc3)c2cc1C`?
Activity (PC-3): Non-toxic; MIC50 (Toxoplasma gondii [1]): 4 µM (≈ 1.08 µg/mL); IC50 [2]: > 1000 nM; Activity (HFF): Non-toxic
